Shown are actives, neighbours in structure and some others; about 3.8% of the full set was active somewhere.
hERG rescue = compounds protecting human hERG from proarrhythmic drug block; Q12809; CHO-hERG, FluxOR thallium flux, dofetilide IC70 present; activation (rescue from dofetilide block), less the hit threshold, % at 10 µM; actives 0.51% (n = 310,000);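 active means activation above the mean of controls blocked by dofetilide plus 5 SD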;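 further: thallium influx through hERG after potassium depolarization seen as dye fluorescence rise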
KCNK9 block = inhibitors of human KCNK9 two-pore domain potassium channel; Q9NPC2; HEK293 KCNK9, FluxOR thallium flux fluorescence; hits give low values; B-score at 10 µM; actives 1.2% (n = 310,000);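 active means ratio B-score over 3 SD below the library mean, with starting fluorescence within 5 SD of its mean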;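 further: negative B-score means less thallium flux so channel inhibition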
KCNK3 inh = human KCNK3 channel inhibition, primary screen; actives 0.84% (n = 340,000); O14649; B-score at 10 µM; CHO-KCNK3 thallium flux, FluxOR fluorescence; hits give low values;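 active means B-score under library mean minus 4 SD, starting fluorescence ratio at most library mean plus 5 SD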;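 further: more negative B-score means stronger inhibition of thallium flux through KCNK3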
Kir21 block = blocks the mouse Kir2.1 inward-rectifier potassium channel; AID 1672; HEK293-Kir2.1, FluxOR thallium flux fluorescence; hits give low values; actives 0.85% (n = 310,000); B-score at 10 µM;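 active means fluorescence ratio B-score at or below minus 3 SD of library scores, with starting-brightness B-score within 2 SD, cut at about -4.2 in these data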;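 further: channel flux triggered by added potassium and thallium sulfate stimulus; B-score of peak minus minimum fluorescence over baseline after thallium stimulus; more negative B-score means stronger Kir2.1 block with less thallium influx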
KCNQ1 act = potentiators or activators of human KCNQ1 potassium channel. P51787. CHO-K1 KCNQ1, thallium flux FluxOR fluorescence; hits give high values. B-score at 10 µM. actives 0.35% (n = 310,000). AID 2648;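 active means fluorescence ratio B-score, a plate-corrected score, at least three library SD, with initial intensity B-score within 5 SD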
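Medium – assay buffer, equal DMSO in all wells · Material – CHO-K1 cell line with stable KCNQ1 potassium channel expression · Signal – kinetic FluxOR thallium fluorescence, 10-s 1-Hz baseline, 110-s post-stimulus read · Compound – single concentration per compound, DMSO matched to controls · Schedule – 37 °C overnight plating, 90-min dark dye load, 20-min compound pretreatment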
KCNQ1 block = blocks the human KCNQ1 potassium channel; CHO-K1 KCNQ1, FluxOR thallium flux fluorescence; hits give high values; B-score at 10 µM; actives 1.3% (n = 310,000); P51787; AID 2642;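 active means compounds whose thallium flux B-score, printed positive for inhibition, exceeds three library SD while starting fluorescence stays within three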;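 further: channel opened by potassium depolarization with thallium stimulus after 20 min compound exposure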
KCNK9 inh conf = human KCNK9 inhibitor confirmation; shares compounds with KCNK9 block; HEK293 KCNK9 cells, FluxOR thallium flux fluorescence; inhibition, % at 10 µM; actives 43% (n = 4,900); AID 492992;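 active means thallium signal inhibited by more than 5 SD of the compound-free buffer control wells, on both duplicate plates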;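 further: 0% = assay buffer control wells without compound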
Kir21 sel = mouse Kir2.1 off-target activity of KCNK9 modulators. shares compounds with KCNK9 block. Kir2.1 cells, FluxOR thallium flux fluorescence. inhibition, % at 10 µM. actives 4% (n = 4,900). AID 492993;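 active means thallium signal drop more than 5 SD beyond the mean of the no-compound control wells, seen in both duplicate plates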;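 further: signal is fluorescence rise after thallium addition divided by baseline fluorescence; plate controls were assay buffer only for no effect and full block by chlorpromazine control for full effect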
HEK293 Tl ctr = second counter-screen for KCNK9 modulators: effect in non-induced cells. shares compounds with KCNK9 block. non-induced KCNK9-HEK293, FluxOR thallium flux. inhibition, % at 10 µM. actives 40% (n = 4,900). AID 492997;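 active means thallium signal drop beyond 5 SD of the untreated control mean, on both duplicate plates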;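 further: plate controls were buffer only IC0 wells for no effect and SID17386958 at its maximal inhibitory level for full effect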
Starred values were filed as active, the others as inactive; i = inactive; nt = not tested or not shown.

SMILES	hERG rescue	KCNK9 block	KCNK3 inh	Kir21 block	KCNQ1 act	KCNQ1 block	KCNK9 inh conf	Kir21 sel	HEK293 Tl ctr
COc1ccc(C)cc1NCc1cccc(OC)c1OC	-6	i	i	0.05	i	i	nt	nt	nt
COc1ccc(OC)c(-c2nn(-c3ccccc3)cc2C(=O)N2CCc3ccccc3C2)c1	nt	nt	i	nt	nt	nt	nt	nt	nt
CCOc1ccc(C(=O)n2cc(C(=O)OC)c3ccccc32)cc1OCC	-2	i	i	0.13	i	i	nt	nt	nt
O=S(=O)(c1ccc(N2CCC(c3ccc(Cl)cc3)=N2)cc1)N(CCO)CCO	-10	i	i	0.44	i	i	nt	nt	nt
CCCC1=C(C(=O)OCC)C(c2cccs2)C(C#N)=C(N)O1 (configuration not stated)	-12	i	i	-1.9	i	i	nt	nt	nt
Cc1cc2c(=O)n(Cc3ccco3)c(SCC(=O)N3CCCc4ccccc43)nc2s1	-2	i	i	1.7	i	i	i	i	i
Cc1ccc([N+](=O)[O-])cc1NC(=O)CN(C(=O)c1ccccc1Cl)C1CCCCC1	-6	-9.6*	i	0.17	i	i	50%*	i	i
Cc1ccc(C2(c3noc(CN4CCC(c5ccncc5)CC4)n3)CCCC2)cc1	-22	i	i	0	i	i	i	i	i
COC(=O)c1ccc(C(C(=O)NC2CCCCC2)N(Cc2ccccc2)C(=O)Cc2cccs2)cc1 (configuration not stated)	-8	i	i	-0.95	i	i	nt	nt	nt
COc1ccc(Cn2nnnc2C(c2cc3cc(C)cc(C)c3[nH]c2=O)N2CCOCC2)cc1 (configuration not stated)	-10	i	i	0.1	i	i	nt	nt	nt
CCC1(CC)CNC(=O)NC1=O	nt	nt	i	nt	nt	nt	nt	nt	nt
CC(C)OC(=O)CSc1nc(Cc2cccs2)nc2ccccc12	-16	-12*	i	-4.4*	i	i	54%*	45%*	32%*
COc1ccc(OCC(O)CN(CC(O)COc2ccc(OC)cc2)c2cccc(O)c2)cc1 (configuration not stated)	-14	i	i	-0.02	i	i	nt	nt	nt
CCCCCCCCCC[N+](C)(C)CC/C=C1/c2ccccc2Sc2ccc(Cl)cc21	-14	-13*	i	-0.81	i	i	58%*	50%*	i
COCc1ccc(C(=O)N2CCCC(Nc3ccc(C(C)C)cc3)C2)s1 (configuration not stated)	-6	i	i	-0.93	i	i	i	i	i
Cc1ccc(NC2CCCN(C(=O)c3cccs3)C2)cc1C (configuration not stated)	-11	i	i	-2.2	i	i	i	i	i
CC1/C(=C\c2ccc(Cl)cc2)C(=O)C2CC1C2(C)C (configuration not stated)	-5	i	i	2.5	i	i	i	i	i
COc1ccc(C(=O)C2CC2c2ccc3c(c2)OCO3)cc1 (configuration not stated)	-8	i	i	-0.69	i	i	i	i	30%*
CCOC(=O)c1nn(-c2ccccc2)c(C#N)c1NC(=O)c1nn(CC)cc1Br	-5	i	i	-0.02	i	i	nt	nt	nt
O=C(N/N=C/c1cn(-c2cccs2)nc1-c1ccccc1)c1ccccc1Cl	-2	-10*	i	-0.2	i	i	51%*	i	i
Cc1ccc(C)c2nc3sc(C(=O)N4CCCc5ccccc54)c(N)c3cc12	-21	-9.1*	i	-1.3	i	i	39%*	i	73%*
C[C@H]1COC(=O)[C@H](CC(=O)OC(C)(C)C)C/C=C\C[C@@H](CC(=O)N[C@@H](CO)Cc2ccccc2)C(=O)N1	nt	nt	i	nt	nt	nt	nt	nt	nt
Cc1cccc(N2CCN(C(=O)c3c(C)nn(Cc4ccccc4Cl)c3C)CC2)c1C	-11	i	i	-0.37	i	i	i	i	i
O=C(Oc1c(Br)cc(C(=S)N2CCOCC2)cc1Br)c1ccc(Cl)cc1	2	i	i	-0.89	i	i	nt	nt	nt
COC(=O)C1=C(C)OC(N)=C(C#N)C1c1c(C)nn(-c2ccccc2)c1Cl (configuration not stated)	-18	-13*	i	0.03	i	i	37%*	i	i
SMILES	hERG rescue	KCNK9 block	KCNK3 inh	Kir21 block	KCNQ1 act	KCNQ1 block	KCNK9 inh conf	Kir21 sel	HEK293 Tl ctr
COc1ccc(C(=O)C2CCCN(C(=O)/C=C/c3ccccn3)C2)c(C)c1 (configuration not stated)	-7	i	i	-0.12	i	i	i	i	i
Cc1cc(C)c(C(=O)C2OC(=O)C(C)(C)C(=O)C2(C)C)c(C)c1 (configuration not stated)	-11	i	i	0.34	i	i	i	i	i
C#Cc1ccc([C@H]2C=C(C(=O)O)O[C@@H](OCc3ccc(CO)cc3)C2)cc1	-7	i	i	-1.2	i	i	nt	nt	nt
CC(C)NC(=S)NNc1ncnc2sc3c(c12)CC(C)(C)OC3	-7	i	i	-0.97	i	i	nt	nt	nt
O=C(NNC(=O)c1cc(-c2ccccc2)nc2ccccc12)c1csc(N2CCOCC2)n1	-19	i	i	-0.4	i	i	nt	nt	nt
COc1ccc(/C=N/Nc2nc(-c3ccc(Cl)cc3)cc(C(F)(F)F)n2)cc1OC	-10	i	i	0.06	i	6*	i	i	i
COc1cccc(OCc2nc(-c3ccc(Br)o3)no2)c1	-13	i	i	-3.7	i	i	i	i	i
CN(C)S(=O)(=O)N(CC(=O)NCCSCc1ccccc1)c1ccccc1	-9	i	i	-1.9	i	i	nt	nt	nt
Cn1c(CN2CCCC(C(=O)c3ccc4c(c3)OCO4)C2)nc2ccccc21 (configuration not stated)	-9	i	i	-1.2	i	i	i	i	i
COC(=O)C(NC(=O)c1ccccc1C)(Nc1ncc(S(=O)(=O)c2ccc([N+](=O)[O-])cc2)s1)C(F)(F)F (configuration not stated)	-12	i	i	0.34	i	i	i	i	i
CCn1cc(/C=N/N=C2\CCC3C4CCc5cc(O)ccc5C4CC[C@]23C)c(C)n1 (some centres not stated)	-8	i	i	0.49	i	i	i	i	i

High-throughput results (PubChem)
